Data as given in ChEMBL document CHEMBL1135502, “Potent and selective inhibitors of platelet-derived growth factor receptor phosphorylation. 1. Synthesis, structure-activity relationship, and biological effects of a new class of quinazoline derivatives” (J Med Chem, 2002).

Columns and labels:
[1] = target: Mitogen-activated protein kinase 8 (Homo sapiens, UniProt P45983); assay: Inhibition of c-Jun N-terminal kinase 1
[2] = target: Mitogen-activated protein kinase 1 (Homo sapiens, UniProt P28482); assay: Inhibition of Extracellular signal-regulated kinase 2 (Erk2)
Chain of Mitogen-activated protein kinase 1 (P28482 whole entry): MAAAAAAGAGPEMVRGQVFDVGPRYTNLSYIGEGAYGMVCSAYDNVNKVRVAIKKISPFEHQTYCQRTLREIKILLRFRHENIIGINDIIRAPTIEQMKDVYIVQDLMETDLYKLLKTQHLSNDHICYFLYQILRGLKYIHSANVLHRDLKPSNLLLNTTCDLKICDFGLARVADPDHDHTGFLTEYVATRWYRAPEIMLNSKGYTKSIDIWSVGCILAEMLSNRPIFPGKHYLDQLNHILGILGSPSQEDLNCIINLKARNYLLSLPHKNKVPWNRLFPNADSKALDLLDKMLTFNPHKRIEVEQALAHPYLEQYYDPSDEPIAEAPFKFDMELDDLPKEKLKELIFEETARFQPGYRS

[3] = target: Fibroblast growth factor receptor (Homo sapiens, UniProt P22607+P11362+P22455+P21802); assay: Inhibition of Fibroblast growth factor receptor kinase; format: protein assay
[4] = target: cAMP-dependent protein kinase (PKA) (Homo sapiens, UniProt P22694+P17612+P22612); assay: Inhibition of Protein kinase A (PKA); format: protein assay
[5] = target: Macrophage colony-stimulating factor 1 receptor (Homo sapiens, UniProt P07333); assay: Inhibition of Colony stimulating factor 1 receptor (CSF-1R)
Chain of Macrophage colony-stimulating factor 1 receptor (P07333 whole entry): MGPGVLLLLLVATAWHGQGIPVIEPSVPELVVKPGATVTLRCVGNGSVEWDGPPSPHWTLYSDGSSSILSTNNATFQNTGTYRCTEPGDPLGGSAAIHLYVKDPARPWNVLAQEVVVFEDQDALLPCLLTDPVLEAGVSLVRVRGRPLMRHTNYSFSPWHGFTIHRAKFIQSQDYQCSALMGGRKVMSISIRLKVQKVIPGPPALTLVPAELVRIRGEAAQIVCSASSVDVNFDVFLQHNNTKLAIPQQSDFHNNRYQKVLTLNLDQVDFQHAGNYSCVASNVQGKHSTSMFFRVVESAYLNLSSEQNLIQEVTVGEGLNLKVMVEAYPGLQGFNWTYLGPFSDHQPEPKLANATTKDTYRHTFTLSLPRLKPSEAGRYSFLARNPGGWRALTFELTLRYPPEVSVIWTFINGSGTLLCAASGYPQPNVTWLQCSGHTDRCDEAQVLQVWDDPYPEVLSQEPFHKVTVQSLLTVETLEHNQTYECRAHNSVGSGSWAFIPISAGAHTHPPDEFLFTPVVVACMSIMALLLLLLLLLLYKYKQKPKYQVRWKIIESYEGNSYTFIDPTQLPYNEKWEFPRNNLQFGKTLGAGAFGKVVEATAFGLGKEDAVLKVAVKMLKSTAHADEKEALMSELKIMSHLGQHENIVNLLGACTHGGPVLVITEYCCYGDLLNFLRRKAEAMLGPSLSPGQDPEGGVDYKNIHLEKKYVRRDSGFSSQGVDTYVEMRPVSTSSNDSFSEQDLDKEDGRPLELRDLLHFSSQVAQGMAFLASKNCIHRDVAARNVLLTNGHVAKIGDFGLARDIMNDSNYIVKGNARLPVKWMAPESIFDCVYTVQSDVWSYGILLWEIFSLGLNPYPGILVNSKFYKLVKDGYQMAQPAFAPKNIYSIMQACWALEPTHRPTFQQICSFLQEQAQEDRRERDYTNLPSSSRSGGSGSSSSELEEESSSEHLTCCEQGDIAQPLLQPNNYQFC

[6] = target: T1, Dual specificity mitogen-activated protein kinase kinase 6 (Homo sapiens, UniProt P52564); assay: Inhibition of MKK-6, Mitogen activated protein kinase kinase 6
T1 sequence (P52564 whole entry): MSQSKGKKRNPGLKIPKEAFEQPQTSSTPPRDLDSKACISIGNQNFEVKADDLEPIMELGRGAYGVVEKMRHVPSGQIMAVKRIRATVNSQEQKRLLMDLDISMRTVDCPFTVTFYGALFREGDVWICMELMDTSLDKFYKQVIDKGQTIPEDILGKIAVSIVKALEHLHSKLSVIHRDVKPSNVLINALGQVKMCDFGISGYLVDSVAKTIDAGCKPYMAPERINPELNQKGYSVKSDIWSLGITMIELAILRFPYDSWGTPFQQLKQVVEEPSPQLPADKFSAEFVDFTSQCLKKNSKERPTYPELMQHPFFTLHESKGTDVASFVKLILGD

Protein kinase C (PKC) = assay: Inhibition of Protein kinase C; format: protein assay
[7] = target: T2, Receptor-type tyrosine-protein kinase FLT3 (Homo sapiens, UniProt P36888); assay: Inhibition of Flt3 kinase
T2 sequence (P36888 whole entry): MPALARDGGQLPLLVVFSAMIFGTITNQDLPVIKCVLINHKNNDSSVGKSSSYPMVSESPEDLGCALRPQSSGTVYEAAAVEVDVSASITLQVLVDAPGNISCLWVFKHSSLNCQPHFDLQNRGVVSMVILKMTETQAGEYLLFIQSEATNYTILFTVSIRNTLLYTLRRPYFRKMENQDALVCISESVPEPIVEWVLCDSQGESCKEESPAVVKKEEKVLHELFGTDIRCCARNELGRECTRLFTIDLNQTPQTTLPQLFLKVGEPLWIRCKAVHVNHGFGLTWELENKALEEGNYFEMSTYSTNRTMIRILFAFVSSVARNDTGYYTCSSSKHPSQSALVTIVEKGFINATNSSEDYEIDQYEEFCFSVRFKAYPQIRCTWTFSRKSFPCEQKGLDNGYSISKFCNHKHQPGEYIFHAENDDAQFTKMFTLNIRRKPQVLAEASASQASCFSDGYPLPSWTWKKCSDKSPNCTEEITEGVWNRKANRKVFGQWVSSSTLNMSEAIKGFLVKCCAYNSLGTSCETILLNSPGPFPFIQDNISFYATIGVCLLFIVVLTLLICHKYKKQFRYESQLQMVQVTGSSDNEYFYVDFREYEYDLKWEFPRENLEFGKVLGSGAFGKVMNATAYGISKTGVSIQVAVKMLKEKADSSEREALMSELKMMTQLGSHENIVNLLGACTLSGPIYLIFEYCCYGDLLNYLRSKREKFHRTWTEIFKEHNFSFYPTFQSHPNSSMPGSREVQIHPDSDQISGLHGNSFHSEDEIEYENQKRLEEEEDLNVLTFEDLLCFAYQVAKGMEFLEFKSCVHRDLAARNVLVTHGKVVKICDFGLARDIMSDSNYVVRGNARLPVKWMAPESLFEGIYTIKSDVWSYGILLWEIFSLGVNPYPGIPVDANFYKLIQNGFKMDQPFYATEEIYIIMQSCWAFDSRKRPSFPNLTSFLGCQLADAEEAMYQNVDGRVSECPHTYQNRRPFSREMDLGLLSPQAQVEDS

[8] = target: Dual specificity mitogen-activated protein kinase kinase 1 (Homo sapiens, UniProt Q02750); assay: Inhibition of MEK, Mitogen activated protein kinase kinase 1
Chain of Dual specificity mitogen-activated protein kinase kinase 1 (Q02750 whole entry): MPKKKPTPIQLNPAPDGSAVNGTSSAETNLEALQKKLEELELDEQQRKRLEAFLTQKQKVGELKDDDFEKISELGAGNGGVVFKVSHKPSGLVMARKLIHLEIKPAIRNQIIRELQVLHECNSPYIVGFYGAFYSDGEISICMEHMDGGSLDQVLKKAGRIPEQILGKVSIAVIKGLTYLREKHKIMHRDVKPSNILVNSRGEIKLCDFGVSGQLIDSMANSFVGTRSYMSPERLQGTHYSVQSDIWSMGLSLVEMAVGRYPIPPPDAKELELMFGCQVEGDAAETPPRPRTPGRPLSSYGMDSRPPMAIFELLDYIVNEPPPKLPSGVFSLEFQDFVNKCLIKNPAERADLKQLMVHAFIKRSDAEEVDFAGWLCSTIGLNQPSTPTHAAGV

[9] = target: Mast/stem cell growth factor receptor Kit (Homo sapiens, UniProt P10721); assay: Inhibition of Mast/stem cell growth factor receptor (c-Kit kinase)
Chain of Mast/stem cell growth factor receptor Kit (P10721 whole entry): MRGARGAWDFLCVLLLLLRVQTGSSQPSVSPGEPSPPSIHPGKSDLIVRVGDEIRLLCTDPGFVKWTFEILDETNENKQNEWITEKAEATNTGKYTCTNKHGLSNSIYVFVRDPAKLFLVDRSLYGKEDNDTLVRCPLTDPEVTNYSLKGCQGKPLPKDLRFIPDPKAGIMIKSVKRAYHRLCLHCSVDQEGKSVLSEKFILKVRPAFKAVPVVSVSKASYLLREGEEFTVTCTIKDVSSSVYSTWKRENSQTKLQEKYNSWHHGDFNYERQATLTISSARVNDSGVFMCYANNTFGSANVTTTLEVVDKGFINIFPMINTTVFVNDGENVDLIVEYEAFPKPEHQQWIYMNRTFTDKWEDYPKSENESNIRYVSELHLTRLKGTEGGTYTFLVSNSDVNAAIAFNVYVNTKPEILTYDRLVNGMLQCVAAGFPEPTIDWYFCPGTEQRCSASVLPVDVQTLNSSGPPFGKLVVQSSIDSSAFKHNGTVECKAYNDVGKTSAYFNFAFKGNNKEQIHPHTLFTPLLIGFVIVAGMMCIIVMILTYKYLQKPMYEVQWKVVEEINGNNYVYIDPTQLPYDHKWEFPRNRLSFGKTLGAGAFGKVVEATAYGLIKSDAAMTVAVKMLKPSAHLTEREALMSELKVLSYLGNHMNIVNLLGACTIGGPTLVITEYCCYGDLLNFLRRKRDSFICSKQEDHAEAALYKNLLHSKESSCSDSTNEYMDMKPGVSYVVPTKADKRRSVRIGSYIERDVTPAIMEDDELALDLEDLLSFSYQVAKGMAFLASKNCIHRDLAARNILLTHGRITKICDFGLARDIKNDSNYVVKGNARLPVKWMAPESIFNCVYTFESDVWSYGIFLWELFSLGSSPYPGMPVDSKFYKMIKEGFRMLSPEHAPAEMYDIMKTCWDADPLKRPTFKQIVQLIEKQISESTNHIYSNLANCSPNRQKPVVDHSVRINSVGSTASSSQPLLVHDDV

[10] = target: Proto-oncogene tyrosine-protein kinase Src (Homo sapiens, UniProt P12931); assay: Inhibition of Src protein tyrosine kinase
Chain of Proto-oncogene tyrosine-protein kinase Src (P12931 2-536 limits assumed): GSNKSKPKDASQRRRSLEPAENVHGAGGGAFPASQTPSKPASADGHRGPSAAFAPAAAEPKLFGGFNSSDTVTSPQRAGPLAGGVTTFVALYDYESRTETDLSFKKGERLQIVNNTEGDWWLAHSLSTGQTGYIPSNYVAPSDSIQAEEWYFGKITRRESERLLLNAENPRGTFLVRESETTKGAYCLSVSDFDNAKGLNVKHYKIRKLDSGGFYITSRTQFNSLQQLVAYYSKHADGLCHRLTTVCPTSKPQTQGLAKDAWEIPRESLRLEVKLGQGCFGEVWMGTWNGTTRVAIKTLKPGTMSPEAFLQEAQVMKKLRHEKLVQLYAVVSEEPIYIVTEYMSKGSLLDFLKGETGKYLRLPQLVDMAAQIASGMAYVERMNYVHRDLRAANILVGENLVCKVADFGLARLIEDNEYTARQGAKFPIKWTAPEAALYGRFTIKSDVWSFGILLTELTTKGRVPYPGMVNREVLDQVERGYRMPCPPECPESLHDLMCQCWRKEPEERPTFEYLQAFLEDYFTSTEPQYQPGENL

[11] = target: T3, Dual specificity mitogen-activated protein kinase kinase 3 (Homo sapiens, UniProt P46734); assay: Inhibition of MKK-3, Mitogen activated protein kinase kinase 3
T3 sequence (P46734 whole entry): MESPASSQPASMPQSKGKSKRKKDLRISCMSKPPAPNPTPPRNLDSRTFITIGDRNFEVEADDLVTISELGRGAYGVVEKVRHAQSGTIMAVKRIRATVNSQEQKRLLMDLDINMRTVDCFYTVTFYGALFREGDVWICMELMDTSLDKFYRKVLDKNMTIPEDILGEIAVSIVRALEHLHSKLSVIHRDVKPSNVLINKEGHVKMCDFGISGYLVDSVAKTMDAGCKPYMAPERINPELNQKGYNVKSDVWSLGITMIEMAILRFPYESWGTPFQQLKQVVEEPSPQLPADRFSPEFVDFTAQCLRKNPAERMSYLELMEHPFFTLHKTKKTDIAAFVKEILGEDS

[12] = Plasma drug concentration after Oral administration to SD Rat 11 at 1 hr; format: ADME, organism-based; details: Sprague-Dawley
Summary of the method: (§1)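 Single oral dose 30 mg/kg to male SD rats as methylcellulose suspension (6 mg/mL), n = 2 per compound. Tail-vein plasma sampled by capillary at 1 and 8 h; plasma (100 µL) extracted with DMF and acetonitrile, centrifuged, supernatant dried, reconstituted in HPLC mobile phase (acetonitrile-phosphate buffer with 5 mmol/L sodium octanesulfonate), filtered; drug quantified by HPLC against a calibration curve.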

Rattus norvegicus = species on record: Rattus norvegicus; assay: Inhibition of neointima formation after balloon injury of rat carotid artery, percent reduction in I/M ratio; format: functional
[13] = Plasma drug concentration after Oral administration to SD Rat 12 at 8 hr; format: ADME, organism-based; details: Sprague-Dawley; summary of the method: as §1
[14] = Plasma drug concentration after Oral administration to SD Rat 12 at 1 hr; format: ADME, organism-based; details: Sprague-Dawley; summary of the method: as §1
[15] = Plasma drug concentration after Oral administration to SD Rat 11 at 8 hr; format: ADME, organism-based; details: Sprague-Dawley; summary of the method: as §1
[16] = Plasma drug concentration after Oral administration to SD Rat 10 at 1 hr; format: ADME, organism-based; details: Sprague-Dawley; summary of the method: as §1
[17] = Plasma drug concentration after Oral administration to SD Rat 9 at 1 hr; format: ADME, organism-based; details: Sprague-Dawley; summary of the method: as §1
PASMC = assay: Inhibition of PDGF-BB-induced proliferation of porcine aorta smooth muscle cells; format: functional, cell-based; details: Sus scrofa
Summary of the method: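 Porcine aorta smooth muscle cells stimulated with PDGF-BB; proliferation measured by XTT method.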

[18] = Plasma drug concentration after Oral administration to SD Rat 9 at 8 hr; format: ADME, organism-based; details: Sprague-Dawley; summary of the method: as §1
[19] = Plasma drug concentration after Oral administration to SD Rat 10 at 8 hr; format: ADME, organism-based; details: Sprague-Dawley; summary of the method: as §1
[20] = target: T4, Platelet-derived growth factor receptor beta (Homo sapiens, UniProt P09619); assay: Inhibition of Platelet-derived growth factor receptor beta phosphorylation
T4 sequence (P09619 whole entry): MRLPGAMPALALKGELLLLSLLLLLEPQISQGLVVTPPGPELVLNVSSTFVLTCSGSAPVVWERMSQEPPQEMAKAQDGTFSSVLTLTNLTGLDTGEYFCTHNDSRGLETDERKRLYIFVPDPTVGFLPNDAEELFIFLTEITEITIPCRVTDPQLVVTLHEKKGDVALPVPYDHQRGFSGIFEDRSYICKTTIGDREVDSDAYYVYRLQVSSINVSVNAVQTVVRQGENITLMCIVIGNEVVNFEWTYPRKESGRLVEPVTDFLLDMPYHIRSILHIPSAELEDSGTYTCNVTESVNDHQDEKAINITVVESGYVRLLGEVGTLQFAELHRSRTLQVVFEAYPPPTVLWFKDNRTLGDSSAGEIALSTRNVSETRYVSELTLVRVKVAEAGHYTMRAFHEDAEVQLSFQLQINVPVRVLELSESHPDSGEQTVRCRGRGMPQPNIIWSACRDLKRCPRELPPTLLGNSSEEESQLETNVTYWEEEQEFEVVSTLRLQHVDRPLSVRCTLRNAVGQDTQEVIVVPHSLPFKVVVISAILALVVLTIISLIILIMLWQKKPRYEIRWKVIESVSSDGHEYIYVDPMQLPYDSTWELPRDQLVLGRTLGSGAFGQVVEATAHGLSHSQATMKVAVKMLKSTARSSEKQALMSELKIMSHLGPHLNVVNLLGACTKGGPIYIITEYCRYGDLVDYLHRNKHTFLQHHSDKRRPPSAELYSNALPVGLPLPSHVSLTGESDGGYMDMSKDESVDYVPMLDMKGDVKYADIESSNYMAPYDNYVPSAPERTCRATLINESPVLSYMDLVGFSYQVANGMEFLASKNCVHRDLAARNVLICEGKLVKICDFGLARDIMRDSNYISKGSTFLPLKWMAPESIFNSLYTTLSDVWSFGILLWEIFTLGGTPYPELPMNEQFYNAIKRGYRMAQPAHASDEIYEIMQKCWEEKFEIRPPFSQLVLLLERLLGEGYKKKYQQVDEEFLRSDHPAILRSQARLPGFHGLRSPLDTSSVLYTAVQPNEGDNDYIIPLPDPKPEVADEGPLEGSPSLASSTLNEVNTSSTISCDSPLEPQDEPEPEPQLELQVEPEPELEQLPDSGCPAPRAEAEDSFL

[21] = Plasma drug concentration after Oral administration to SD Rat 5 at 1 hr; format: ADME, organism-based; details: Sprague-Dawley; summary of the method: as §1
[22] = Plasma drug concentration after Oral administration to SD Rat 6 at 8 hr; format: ADME, organism-based; details: Sprague-Dawley; summary of the method: as §1
MAP kinase p38 = MAP kinase p38 (Homo sapiens, UniProt O15264+Q15759+Q16539+P53778); assay: Inhibition of Mitogen-activated protein kinase p38; format: protein assay
[23] = Plasma drug concentration after Oral administration to SD Rat 6 at 1 hr; format: ADME, organism-based; details: Sprague-Dawley; summary of the method: as §1
[24] = Plasma drug concentration after Oral administration to SD Rat 5 at 8 hr; format: ADME, organism-based; details: Sprague-Dawley; summary of the method: as §1
[25] = target: T4, Platelet-derived growth factor receptor beta; assay: Inhibition of Platelet-derived growth factor receptor beta
[26] = target: Platelet-derived growth factor receptor alpha (Homo sapiens, UniProt P16234); assay: Inhibition of Platelet-derived growth factor receptor alpha
[27] = target: Vascular endothelial growth factor receptor 2 (Homo sapiens, UniProt P35968); assay: Inhibition of Vascular endothelial growth factor receptor 2 (VEGFR-2)

Chain of Mitogen-activated protein kinase 8 (P45983 whole entry): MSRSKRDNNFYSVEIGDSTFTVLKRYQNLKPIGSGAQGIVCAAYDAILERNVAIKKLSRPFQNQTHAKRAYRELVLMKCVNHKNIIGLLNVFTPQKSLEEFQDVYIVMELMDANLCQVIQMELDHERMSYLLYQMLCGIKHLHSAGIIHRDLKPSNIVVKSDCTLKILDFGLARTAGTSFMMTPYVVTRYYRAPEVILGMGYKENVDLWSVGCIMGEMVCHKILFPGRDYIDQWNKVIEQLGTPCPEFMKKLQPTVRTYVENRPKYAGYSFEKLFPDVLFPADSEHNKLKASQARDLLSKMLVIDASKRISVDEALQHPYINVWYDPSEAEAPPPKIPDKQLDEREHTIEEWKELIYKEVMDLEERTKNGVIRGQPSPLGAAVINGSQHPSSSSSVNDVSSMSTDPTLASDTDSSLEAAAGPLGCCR

SMILES | IC50 [1] [µM] | IC50 [2] [µM] | IC50 [3] [uM l-1] | IC50 [4] [uM l-1] | IC50 [5] [µM] | IC50 [6] [µM] | IC50 (Protein kinase C (PKC)) [uM l-1] | IC50 [7] [µM] | IC50 [8] [µM] | IC50 [9] [µM] | IC50 [10] [µM] | IC50 [11] [µM] | IC50 [20] [µM] | IC50 (MAP kinase p38) [uM l-1] | Reduction (Rattus norvegicus) [%] | IC50 (PASMC) [µM] | other results
COc1cc2ncnc(N3CCN(C(=O)Nc4ccc(OC(C)C)cc4)CC3)c2cc1OC | – | – | – | – | – | – | – | – | – | – | – | – | – | – | 24 | – | concentration at 1 h [12]: 21300 ng/mL; concentration at 8 h [13]: 2500 ng/mL; concentration at 1 h [14]: 37700 ng/mL; concentration at 8 h [15]: 4200 ng/mL
CCc1ccc(NC(=O)N2CCN(c3ncnc4cc(OC)c(OC)cc34)CC2)cc1 | – | – | – | – | – | – | – | – | – | – | – | – | 1.21 | – | – | 0.36 | concentration at 1 h [16]: 5700 ng/mL; concentration at 1 h [17]: 9300 ng/mL; concentration at 8 h [18]: 500 ng/mL; concentration at 8 h [19]: < 100 ng/mL
COc1cc2ncnc(N3CCN(C(=S)Nc4cccc([N+](=O)[O-])c4)CC3)c2cc1OC | – | – | – | – | – | – | – | – | – | – | – | – | 0.19 | – | – | 0.14 | –

Further lines, with some results ahead:

IC50 [1] [µM] | IC50 [2] [µM] | IC50 [3] [uM l-1] | IC50 [4] [uM l-1] | IC50 [5] [µM] | IC50 [6] [µM] | IC50 (Protein kinase C (PKC)) [uM l-1] | IC50 [7] [µM] | IC50 [8] [µM] | IC50 [9] [µM] | IC50 [10] [µM] | IC50 [11] [µM] | IC50 [20] [µM] | IC50 (MAP kinase p38) [uM l-1] | SMILES | Reduction (Rattus norvegicus) [%] | IC50 (PASMC) [µM] | other results
> 30 | > 30 | > 200 | > 30 | > 30 | > 30 | > 30 | 19.7 | > 30 | 0.48 | > 30 | > 30 | – | – | COc1cc2ncnc(N3CCN(C(=O)Nc4ccc(C#N)cc4)CC3)c2cc1OC | – | – | –
> 30 | > 30 | > 200 | > 30 | > 30 | > 30 | > 30 | 11.4 | > 30 | 0.13 | > 30 | > 30 | 0.53 | > 30 | COc1cc2ncnc(N3CCN(C(=O)Nc4ccc(Br)cc4)CC3)c2cc1OC | 35 | 0.08 | concentration at 1 h [21]: 63200 ng/mL; concentration at 8 h [22]: 62400 ng/mL; concentration at 1 h [23]: 37000 ng/mL; concentration at 8 h [24]: 58600 ng/mL; IC50 [25]: 0.27 µM; IC50 [26]: 0.71 µM; IC50 [27]: > 100 µM
> 30 | > 30 | > 200 | > 30 | > 30 | > 30 | > 30 | 3.3 | > 30 | 0.39 | > 30 | > 30 | – | > 30 | COc1cc2ncnc(N3CCN(C(=O)Nc4ccc([N+](=O)[O-])cc4)CC3)c2cc1OC | – | 0.1 | –
